Test [1] is filed under the species Homo sapiens. As to the kind of experiment: Inhibitory activity against the HIV-1-induced cytopathic effect in Macrophage. In kind it is functional, organism-based. In a few lines:
(§1)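 Fresh human peripheral blood lymphocytes and macrophages were isolated by Ficoll-Hypaque centrifugation. They were infected with clinical HIV-1 isolates cultured from patient peripheral blood lymphocytes, then treated with the polymers. Inhibition of HIV replication was reported as IC50.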

Test [2] concerns CEM-SS. As to the kind of experiment: Inhibitory activity against the cytopathic effect of HIV-1 RFstrain in CEM-SS cells. It counts as functional, cell-based. To be noted: Homo sapiens. In a few lines: (§2)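 XTT cytoprotection assay. CEM-SS cells were seeded at 5×10^3 per well and infected at a multiplicity that gave complete killing of virus control wells by day 6. Isolates were pretitered to equivalent infection. Serial half-log dilutions of compound were tested in triplicate. After 6 days at 37 °C, XTT (1 mg/mL) with phenazine methosulfate (6.12 µg/mL) was added for 4 h and read at 450 nm. Concentrations in µM were based on estimated number-average molecular weights.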
A general note: Cytopathic effects are the visible damage that an infection or toxin causes in cultured cells.

Test [3] concerns CEM-SS. As to the kind of experiment: Inhibitory activity against the cytopathic effect of HIV-2 A17 (pyridinone-res) strain in CEM-SS cells. It counts as functional, cell-based. The note with it: Homo sapiens. In a few lines: as §2
Test [4] concerns CEM-SS. The test is described as follows: Inhibitory activity against the cytopathic effect of HIV-2 ROD strain in CEM-SS cells. In kind it is functional, cell-based. To be noted: Homo sapiens. In a few lines: as §2
Test [5] concerns CEM-SS. As to the kind of experiment: Inhibitory activity against the cytopathic effect of HIV-2 G910-6(AZT-res) strain in CEM-SS cells. In kind it is functional, cell-based. To be noted: Homo sapiens. The gist of the method:
as §2

The subject of test [6] is CEM-SS. The test is described as follows: Inhibitory activity against the HIV-1-induced cytopathic effect in CEM-SS cell line. In kind it is functional, cell-based. To be noted: Homo sapiens. In a few lines: as §2
In test [7] the test system is CEM-SS. As to the kind of experiment: Inhibitory activity against the cytopathic effect of HIV-1 IIIB strain in CEM-SS cells. In kind it is functional, cell-based. The note with it: Homo sapiens. The gist of the method:
as §2

The subject of the next test is MT2. As to the kind of experiment: Inhibitory activity against the HIV-1-induced cytopathic effect in MT-2 cell line. In kind it is functional, cell-based. The note with it: Homo sapiens.
The species entered for test [8] is Homo sapiens. The test is described as follows: Inhibitory activity against the HIV-1-induced cytopathic effect in fresh human peripheral blood lymphocytes. In kind it is functional, organism-based. The gist of the method:
as §1

Test [9] concerns CEM-SS. The test is described as follows: Inhibitory activity against the cytopathic effect of HIV-1 LAV strain in CEM-SS cells. It counts as functional, cell-based. The note with it: Homo sapiens. In a few lines:
as §2

The test system of test [10] is CEM-SS. The test is described as follows: Inhibitory activity against the cytopathic effect of HIV-2 MS strain in CEM-SS cells. To be noted: Homo sapiens. In kind it is functional, cell-based. The gist of the method: as §2
The species entered for test [11] is Homo sapiens. As to the kind of experiment: Inhibitory activity against the HIV-1-induced cytopathic effect in human peripheral blood lymphocytes. It counts as functional, organism-based. The gist of the method:
as §1

The IC50 is the concentration that gives 50% inhibition.

Regarding `Cc1cn([C@H]2C[C@H](N=[N+]=[N-])[C@@H](CO)O2)c(=O)[nH]c1=O` [ZIDOVUDINE], the IC50 was 400 nM in the test listed under Homo sapiens [1]; 30 nM with CEM-SS [2]; 5 nM in the test on CEM-SS [3]; 5 nM in the test on CEM-SS [4]; > 1000 nM in the test on CEM-SS [5]; 2 nM with CEM-SS [6]. Moreover, the IC50 in the test on CEM-SS [7] came out at 2 nM; in the test with MT2, 6 nM; in the test listed under Homo sapiens [8] it was 20 nM; with CEM-SS [9] it was 4 nM; in the test on CEM-SS [10], 30 nM.
Take `Cn1cnc2c(ncn2C2O[C@H](COP(=O)(O)O)[C@@H](O)[C@H]2O)c1=S` (stereo partly drawn): the IC50 came to 150 nM in the test filed under Homo sapiens [1]; 170 nM with CEM-SS [2]; 600 nM in the test on CEM-SS [3]; 250 nM in the test with CEM-SS [4]; 100 nM in the test on CEM-SS [5]; 80 nM in the test with CEM-SS [6]. The IC50 with CEM-SS [7] stood at 80 nM; in the test with MT2 it was 800 nM; in the test filed under Homo sapiens [8], 30 nM; in the test on CEM-SS [9] it was 40 nM; with CEM-SS [10] it was 140 nM.
Regarding `Cn1c(N)nc2c(ncn2[C@@H]2O[C@H](CO)[C@@H](OP(=O)(O)O)[C@H]2O)c1=S`, the half-inhibitory concentration (IC50) in the test filed under Homo sapiens [1] turned out to be 2 nM; in the test filed under Homo sapiens [11] it was 30 nM; in the test with CEM-SS [2] it was 50 nM; with CEM-SS [3], 80 nM; in the test on CEM-SS [4], 30 nM; with CEM-SS [5], 20 nM. In addition, the IC50 is 10 nM with CEM-SS [6]; 10 nM in the test on CEM-SS [7]; 160 nM in the test with MT2; 30 nM with CEM-SS [9]; 30 nM with CEM-SS [10].

(Values after ChEMBL document CHEMBL1128517, “Unusual single-stranded polyribonucleotides as potent anti-HIV agents” (J Med Chem, 1995).)
